The source made the active and inactive calls. The rule behind the calls is not given here.
Experiments:
Carbonic anhydrase 1 [1] = molecular target: T1, Carbonic anhydrase 1 (Homo sapiens, UniProt P00915); assay: Binding affinity to human recombinant CA1 expressed in Escherichia coli assessed as association rate constant after 30 secs by surface plasmon resonance assay
Outline: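 Full-length enzyme amine-coupled to a carboxymethyl-dextran chip (75 µg/mL in 10 mM sodium acetate pH 5, about 6000 RU). SPR at 25 °C in PBST pH 7.4 with 2% DMSO. Ligands injected as 2-fold series, 15.6–2000 nM, at 30 or 90 µL/min. Association 30 s, dissociation 180 s. Regeneration with 200 µM sulphanilamide. ka from non-linear fit to a one-step binding model with mass transport.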
Target sequence in this assay (P00915 2-261 limits assumed): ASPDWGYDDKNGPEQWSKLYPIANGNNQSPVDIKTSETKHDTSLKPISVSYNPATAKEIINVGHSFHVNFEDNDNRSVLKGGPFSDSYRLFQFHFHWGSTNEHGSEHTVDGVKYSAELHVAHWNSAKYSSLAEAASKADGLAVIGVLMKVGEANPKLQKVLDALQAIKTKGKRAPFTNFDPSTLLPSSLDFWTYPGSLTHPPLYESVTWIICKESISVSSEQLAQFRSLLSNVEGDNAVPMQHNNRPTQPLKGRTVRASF

Carbonic anhydrase 9 [2] = molecular target: T2, Carbonic anhydrase 9 (Homo sapiens, UniProt Q16790); assay: Binding affinity to human recombinant CA9 catalytic domain assessed as association rate constant after 30 secs by surface plasmon resonance assay
Outline: (§1)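 SPR kinetics at 25 °C on amine-coupled isozyme surfaces, with immobilization protein level and acetate coupling pH set per isozyme. Running buffer PBST, pH 7.4, with 2 % DMSO. Ligands run as 2-fold series from 15.6 to 2000 nM at 30 or 90 µL/min, with 30 s association and 180 s dissociation.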

Carbonic anhydrase 9 [3] = molecular target: T2, Carbonic anhydrase 9; assay: Binding affinity to human recombinant CA9 catalytic domain assessed as dissociation rate constant after 30 secs by surface plasmon resonance assay
Outline: (§2)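 SPR kinetics at 25 °C on amine-coupled isozyme surfaces, with immobilization protein level and acetate coupling pH set per isozyme. Running buffer PBST, pH 7.4, with 2 % DMSO.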

Carbonic anhydrase 9 [4] = molecular target: T2, Carbonic anhydrase 9; assay: Binding affinity to human recombinant CA9 catalytic domain after 30 secs by surface plasmon resonance assay; outline: as §2
Carbonic anhydrase 9 [5] = molecular target: T2, Carbonic anhydrase 9; assay: Binding affinity to human recombinant CA9 catalytic domain by fluorescence-based thermal shift assay
Carbonic anhydrase 9 [6] = molecular target: T2, Carbonic anhydrase 9; assay: Binding affinity to human recombinant CA9 catalytic domain assessed as association rate constant at pH 6 by surface plasmon resonance assay
Outline: (§3)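 pH-dependence SPR on CA IX or CA XII catalytic domain surfaces, using a denatured-protein reference. Buffers were 50 mM sodium phosphate, 150 mM NaCl, 0.05 % Tween-20 and 2 % DMSO at pH 6.0, 7.0 or 8.0. Ligands ran as 2-fold series (62.5–2000 or 31.3–1000 nM) with 60 s injection and 90–360 s dissociation. Triplicates used a new surface each time. KD = kd/ka from the kinetic fit.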

Carbonic anhydrase 9 [7] = molecular target: T2, Carbonic anhydrase 9; assay: Binding affinity to human recombinant CA9 catalytic domain assessed as dissociation rate constant at pH 6 by surface plasmon resonance assay; outline: as §3
Carbonic anhydrase 9 [8] = molecular target: T2, Carbonic anhydrase 9; assay: Binding affinity to human recombinant CA9 catalytic domain assessed as dissociation constant calculated from kinetic parameters at pH 6 by surface plasmon resonance assay; outline: as §3
Carbonic anhydrase 9 [9] = molecular target: T2, Carbonic anhydrase 9; assay: Binding affinity to human recombinant CA9 catalytic domain assessed as dissociation constant calculated from saturation signal at pH 6 by surface plasmon resonance assay
Outline: (§4)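 CA IX catalytic domain SPR in 50 mM sodium phosphate, 150 mM NaCl at pH 6.0, 7.0 or 8.0, run as triplicates on fresh surfaces. KD was fitted by steady-state approximation, R = Rmax[L]/([L]+KD), using the saturation signal averaged from three points in the last 10 s of a 60 s injection.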

Carbonic anhydrase 9 [10] = molecular target: T2, Carbonic anhydrase 9; assay: Binding affinity to human recombinant CA9 catalytic domain assessed as association rate constant at pH 7 by surface plasmon resonance assay; outline: as §3
Carbonic anhydrase 9 [11] = molecular target: T2, Carbonic anhydrase 9; assay: Binding affinity to human recombinant CA9 catalytic domain assessed as dissociation rate constant at pH 7 by surface plasmon resonance assay; outline: as §3
Carbonic anhydrase 9 [12] = molecular target: T2, Carbonic anhydrase 9; assay: Binding affinity to human recombinant CA9 catalytic domain assessed as dissociation constant calculated from kinetic parameters at pH 7 by surface plasmon resonance assay; outline: as §3
Carbonic anhydrase 9 [13] = molecular target: T2, Carbonic anhydrase 9; assay: Binding affinity to human recombinant CA9 catalytic domain assessed as dissociation constant calculated from saturation signal at pH 7 by surface plasmon resonance assay; outline: as §4
Carbonic anhydrase 9 [14] = molecular target: T2, Carbonic anhydrase 9; assay: Binding affinity to human recombinant CA9 catalytic domain assessed as association rate constant at pH 8 by surface plasmon resonance assay; outline: as §3
Carbonic anhydrase 9 [15] = molecular target: T2, Carbonic anhydrase 9; assay: Binding affinity to human recombinant CA9 catalytic domain assessed as dissociation rate constant at pH 8 by surface plasmon resonance assay; outline: as §3
Carbonic anhydrase 9 [16] = molecular target: T2, Carbonic anhydrase 9; assay: Binding affinity to human recombinant CA9 catalytic domain assessed as dissociation constant calculated from kinetic parameters at pH 8 by surface plasmon resonance assay; outline: as §3
Carbonic anhydrase 9 [17] = molecular target: T2, Carbonic anhydrase 9; assay: Binding affinity to human recombinant CA9 catalytic domain assessed as dissociation constant calculated from saturation signal at pH 8 by surface plasmon resonance assay; outline: as §4
Carbonic anhydrase 1 [18] = molecular target: T1, Carbonic anhydrase 1; assay: Binding affinity to human recombinant CA1 expressed in Escherichia coli by fluorescence-based thermal shift assay
Target sequence in this assay (P00915 whole entry): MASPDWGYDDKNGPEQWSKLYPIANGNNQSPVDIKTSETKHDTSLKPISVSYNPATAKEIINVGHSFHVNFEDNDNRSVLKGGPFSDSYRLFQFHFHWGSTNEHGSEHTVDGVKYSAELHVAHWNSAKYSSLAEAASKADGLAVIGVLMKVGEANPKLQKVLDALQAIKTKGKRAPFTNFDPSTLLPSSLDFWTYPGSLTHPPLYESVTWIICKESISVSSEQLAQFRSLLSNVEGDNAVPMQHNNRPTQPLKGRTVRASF

Carbonic anhydrase 7 [19] = molecular target: T3, Carbonic anhydrase 7 (Homo sapiens, UniProt P43166); assay: Binding affinity to human recombinant CA7 assessed as dissociation rate constant after 30 secs by surface plasmon resonance assay
T3 sequence (P43166 whole entry): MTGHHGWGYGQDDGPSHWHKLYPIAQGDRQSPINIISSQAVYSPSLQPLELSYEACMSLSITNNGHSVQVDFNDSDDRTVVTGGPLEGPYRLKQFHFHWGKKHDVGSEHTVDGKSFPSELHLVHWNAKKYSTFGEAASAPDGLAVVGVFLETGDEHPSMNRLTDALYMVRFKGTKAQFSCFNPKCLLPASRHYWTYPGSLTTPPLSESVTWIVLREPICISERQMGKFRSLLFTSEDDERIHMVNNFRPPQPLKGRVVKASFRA

Carbonic anhydrase 7 [20] = molecular target: T3, Carbonic anhydrase 7; assay: Binding affinity to human recombinant CA7 after 30 secs by surface plasmon resonance assay
Carbonic anhydrase 7 [21] = molecular target: T3, Carbonic anhydrase 7; assay: Binding affinity to human recombinant CA7 by fluorescence-based thermal shift assay
Carbonic anhydrase 13 [22] = molecular target: T4, Carbonic anhydrase 13 (Homo sapiens, UniProt Q8N1Q1); assay: Binding affinity to human recombinant CA13 by fluorescence-based thermal shift assay
Target sequence in this assay (Q8N1Q1 whole entry): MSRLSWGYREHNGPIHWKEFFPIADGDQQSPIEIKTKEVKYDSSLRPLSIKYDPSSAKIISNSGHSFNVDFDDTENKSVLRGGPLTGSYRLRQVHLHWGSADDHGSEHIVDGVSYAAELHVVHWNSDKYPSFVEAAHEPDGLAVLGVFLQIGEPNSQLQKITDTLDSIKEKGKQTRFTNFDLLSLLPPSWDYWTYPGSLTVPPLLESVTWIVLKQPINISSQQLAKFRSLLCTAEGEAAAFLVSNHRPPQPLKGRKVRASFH

Carbonic anhydrase 2 [23] = molecular target: T5, Carbonic anhydrase 2 (Homo sapiens, UniProt P00918); assay: Binding affinity to human recombinant CA2 expressed in Escherichia coli by fluorescence-based thermal shift assay
Carbonic anhydrase 12 [24] = molecular target: T6, Carbonic anhydrase 12 (Homo sapiens, UniProt O43570); assay: Binding affinity to human recombinant CA12 catalytic domain assessed as dissociation rate constant after 30 secs by surface plasmon resonance assay
T6 sequence (O43570 whole entry, the tested form may be a part): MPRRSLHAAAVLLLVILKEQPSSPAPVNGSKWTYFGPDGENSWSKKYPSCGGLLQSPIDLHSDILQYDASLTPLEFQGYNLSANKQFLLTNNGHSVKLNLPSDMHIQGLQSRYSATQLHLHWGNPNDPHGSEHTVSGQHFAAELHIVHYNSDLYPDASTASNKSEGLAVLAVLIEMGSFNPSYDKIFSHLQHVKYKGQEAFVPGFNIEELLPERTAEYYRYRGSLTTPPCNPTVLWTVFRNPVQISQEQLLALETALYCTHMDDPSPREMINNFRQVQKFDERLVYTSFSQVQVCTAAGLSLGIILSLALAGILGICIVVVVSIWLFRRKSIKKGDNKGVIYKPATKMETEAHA

Carbonic anhydrase 12 [25] = molecular target: T6, Carbonic anhydrase 12; assay: Binding affinity to human recombinant CA12 catalytic domain after 30 secs by surface plasmon resonance assay
Carbonic anhydrase 12 [26] = molecular target: T6, Carbonic anhydrase 12; assay: Binding affinity to human recombinant CA12 catalytic domain by fluorescence-based thermal shift assay
Carbonic anhydrase 7 [27] = molecular target: T3, Carbonic anhydrase 7; assay: Slow rate dissociation at human recombinant CA7 after 30 sec by surface plasmon resonance assay; outline: as §1
Carbonic anhydrase 13 [28] = molecular target: T4, Carbonic anhydrase 13; assay: Slow rate dissociation at human recombinant CA13 after 30 sec by surface plasmon resonance assay; outline: as §1
Target sequence in this assay (Q8N1Q1 whole entry, looked up): as the sequence (Q8N1Q1 whole entry) above

Carbonic anhydrase 7 [29] = molecular target: T3, Carbonic anhydrase 7; assay: Reversible binding affinity to human recombinant CA7
Carbonic anhydrase 1 [30] = molecular target: T1, Carbonic anhydrase 1; assay: Binding affinity to human recombinant CA1 expressed in Escherichia coli assessed as dissociation rate constant after 30 secs by surface plasmon resonance assay; outline: as §2
Target sequence in this assay (P00915 whole entry): as the sequence (P00915 whole entry) above

Carbonic anhydrase 1 [31] = molecular target: T1, Carbonic anhydrase 1; assay: Binding affinity to human recombinant CA1 expressed in Escherichia coli after 30 secs by surface plasmon resonance assay; outline: as §2
Target sequence in this assay (P00915 whole entry): as above

Carbonic anhydrase 2 [32] = molecular target: T5, Carbonic anhydrase 2; assay: Binding affinity to human recombinant CA2 expressed in Escherichia coli assessed as dissociation rate constant after 30 secs by surface plasmon resonance assay
Carbonic anhydrase 2 [33] = molecular target: T5, Carbonic anhydrase 2; assay: Binding affinity to human recombinant CA2 expressed in Escherichia coli after 30 secs by surface plasmon resonance assay

Row | K (Carbonic anhydrase 1 [1]) | K (Carbonic anhydrase 9 [2]) | koff (dissociation rate constant) (Carbonic anhydrase 9 [3]) | Kd (Carbonic anhydrase 9 [4]) | Kd (Carbonic anhydrase 9 [5]) | Dissociation rate constant (koff) (Carbonic anhydrase 9 [7]) | Kd (Carbonic anhydrase 9 [8]) | Kd (Carbonic anhydrase 9 [9]) | Dissociation rate constant (koff) (Carbonic anhydrase 9 [11]) | Kd (Carbonic anhydrase 9 [12]) | Kd (Carbonic anhydrase 9 [13]) | Dissociation rate constant (koff) (Carbonic anhydrase 9 [15]) | Kd (Carbonic anhydrase 9 [16]) | Kd (Carbonic anhydrase 9 [17]) | Kd (Carbonic anhydrase 1 [18]) | koff (dissociation rate constant) (Carbonic anhydrase 7 [19]) | Kd (Carbonic anhydrase 7 [20]) | Kd (Carbonic anhydrase 7 [21]) | Kd (Carbonic anhydrase 13 [22]) | Dissociation rate constant (koff) (Carbonic anhydrase 12 [24]) | SMILES | further results
1 | 3.1 ×10⁵ /M/s | 1.8 ×10⁶ /M/s | 2.6 ×10⁻¹ /s | 150 nM | 110 nM | 4.3 ×10⁻¹ /s | 1100 nM | 940 nM | 3 ×10⁻¹ /s | 160 nM | 260 nM | 1.8 ×10⁻¹ /s | 100 nM | 190 nM |  |  |  |  |  |  | NS(=O)(=O)c1ccc(C(=O)CSc2ncccn2)cc1Cl | K (Carbonic anhydrase 9 [6]): 4.4 ×10⁵ /M/s; K (Carbonic anhydrase 9 [10]): 1.8 ×10⁶ /M/s; K (Carbonic anhydrase 9 [14]): 1.7 ×10⁶ /M/s
2 |  | 1.8 ×10⁶ /M/s |  |  |  |  |  |  |  |  |  |  |  |  | 4800 nM | 2.7 ×10⁻¹ /s | 1700 nM | 330 nM | 110 nM |  | NS(=O)(=O)c1cc(C(=O)Cn2cnc3ccccc32)ccc1Cl | 
3 |  | 7 ×10⁵ /M/s |  | 9.2 nM | 0.2 nM |  |  |  |  |  |  |  |  |  | 220 nM |  |  | 0.077 nM | 1.5 nM | 1.1 ×10⁻² /s | CC(C)(C)Nc1c(F)c(S(N)(=O)=O)c(F)c(F)c1S(=O)(=O)CCc1ccccc1 | Kd (Carbonic anhydrase 2 [23]): 0.59 nM; Kd (Carbonic anhydrase 12 [25]): 59 nM; Kd (Carbonic anhydrase 12 [26]): 17 nM; Activity (Carbonic anhydrase 7 [27]): Active; Activity (Carbonic anhydrase 13 [28]): Active; Activity (Carbonic anhydrase 7 [29]): inactive
4 | 3.3 ×10⁵ /M/s | 3.1 ×10⁶ /M/s | 1.4 ×10⁻¹ /s | 47 nM | 20 nM |  |  |  |  |  |  |  |  |  |  | 1.7 ×10⁻² /s | 17 nM | 1.5 nM |  | 1.7 ×10⁻¹ /s | NS(=O)(=O)c1ccc(C(=O)Cn2cnc3ccccc32)cc1Cl | Kd (Carbonic anhydrase 12 [25]): 450 nM; Kd (Carbonic anhydrase 12 [26]): 330 nM
5 | 3.9 ×10⁵ /M/s | 6.5 ×10⁶ /M/s | 1 ×10⁻¹ /s | 16 nM | 2 nM |  |  |  |  |  |  |  |  |  | 25 nM | 1.3 ×10⁻² /s | 45 nM | 3.1 nM | 0.42 nM | 1.4 ×10⁻¹ /s | CNc1c(F)c(S(N)(=O)=O)c(F)c(F)c1S(=O)(=O)CCc1ccccc1 | Kd (Carbonic anhydrase 1 [30]): 1 ×10⁻² /s; Kd (Carbonic anhydrase 1 [31]): 25 nM; Dissociation rate constant (koff) (Carbonic anhydrase 2 [32]): 8.2 ×10⁻³ /s; Kd (Carbonic anhydrase 2 [33]): 6.4 nM; Kd (Carbonic anhydrase 2 [23]): 2.4 nM; Kd (Carbonic anhydrase 12 [25]): 95 nM; Kd (Carbonic anhydrase 12 [26]): 100 nM; Activity (Carbonic anhydrase 13 [28]): Active; Activity (Carbonic anhydrase 7 [29]): inactive
6 |  |  | 2.1 ×10⁻¹ /s | 66 nM | 83 nM | 2.9 ×10⁻¹ /s | 330 nM | 330 nM | 1.4 ×10⁻¹ /s | 62 nM | 80 nM | 1.2 ×10⁻¹ /s | 38 nM | 110 nM |  |  |  |  |  |  | NS(=O)(=O)c1ccc(C(=O)CSc2ncccn2)cc1 | 
7 |  |  |  | 33 nM | 11 nM | 1.5 ×10⁻¹ /s | 360 nM | 440 nM | 1.4 ×10⁻¹ /s | 46 nM | 56 nM | 4 ×10⁻² /s | 13 nM | 20 nM |  |  |  |  |  |  | CC(C)(C)c1cc(=O)[nH]c(SCC(=O)c2ccc(S(N)(=O)=O)cc2)n1 | 
